Experiments:
[1] = tested on: Staphylococcus aureus; test: Antibacterial activity against methicillin-sensitive Staphylococcus aureus NCTC 12981 after 16 hrs by microdilution method; type: functional; details: NCTC 12981, 16 h
In short: (§1)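 Broth microdilution in cation-adjusted Mueller-Hinton broth (20 mg/l Ca2+, 10 mg/L Mg2+), inoculum 5×10^5 CFU/mL. Compounds from DMSO stocks, final DMSO <1%, tested over 0.12–128 µg/ml. Incubated 37 °C and read visually after 16 h. MIC is the lowest concentration with no visible growth, determined at least twice and converted to µmol/L.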

[2] = tested on: Staphylococcus aureus; test: Antibacterial activity against methicillin-resistant Staphylococcus aureus NCTC 13373 after 16 hrs by microdilution method; type: functional; details: NCTC 13373, 16 h
In short: (§2)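 Broth microdilution in cation-adjusted Mueller-Hinton broth (20 mg/l Ca2+, 10 mg/L Mg2+), inoculum 5×10^5 CFU/mL. Compounds in DMSO, solvent under 1% in well, tested over 0.12-128 µg/ml. […] Each determined at least twice; values converted to µmol/L.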

[3] = tested on: Staphylococcus aureus; test: Antibacterial activity against Norfloxacin-resistant Staphylococcus aureus 1199B over-expressing NorA after 16 hrs by microdilution method; type: functional; in short: as §2
[4] = tested on: Staphylococcus aureus; test: Antibacterial activity against erythromycin-resistant Staphylococcus aureus RN4220 after 16 hrs by microdilution method; type: functional; details: RN4220, 16 h; in short: as §2
[5] = tested on: Staphylococcus aureus; test: Antibacterial activity against Staphylococcus aureus EMRSA-15 after 16 hrs by microdilution method; type: functional; details: EMRSA-15, 16 h; in short: as §1
[6] = tested on: Staphylococcus aureus; test: Antibacterial activity against tetracycline/methicillin-resistant Staphylococcus aureus XU212 after 16 hrs by microdilution method; type: functional; details: XU212, 16 h; in short: as §2
[7] = tested on: Escherichia coli; test: Antibacterial activity against Escherichia coli NCTC 12241 after 16 hrs by microdilution method; type: functional; details: NCTC 12241, 16 h; in short: as §1
[8] = tested on: Enterococcus faecalis; test: Antibacterial activity against Enterococcus faecalis NCTC 12697 after 16 hrs by microdilution method; type: functional; details: NCTC 12697, 16 h; in short: as §1
[9] = tested on: Bacillus subtilis; test: Antibacterial activity against Bacillus subtilis NCTC 10400 after 16 hrs by microdilution method; type: functional; details: NCTC 10400, 16 h; in short: as §1
[10] = Cytotoxicity against human MRC5 cells; type: cell-based
[11] = tested on: Staphylococcus aureus; test: Potency index, ratio of norfloxacin MIC to test compound MIC for Norfloxacin-resistant Staphylococcus aureus 1199B over-expressing NorA; type: functional

Row | Structure (SMILES) | MIC [1] | MIC [2] | MIC [3] | MIC [4] | MIC [5] | MIC [6] | MIC [7] [µg/mL] | MIC [8] | MIC [9] | IC90 [10] [µM] | Ratio [11]
1 | CC(=O)c1cc(C2CCCCC2)ccc1C1CCCCC1 | 450 µM | 450 µM | 450 µM | 225 µM | 225 µM | 225 µM | > 128 | – | – | – | –
2 | CC(C)c1cc(C(C)C)c(C(=O)/C=C(\O)C(=O)O)c(C(C)C)c1 | 13 µM | > 128 µg/mL | 25 µM | 50 µM | 25 µM | 50 µM | > 128 | > 128 µg/mL | 25 µM | 90 | –
3 | O=C(O)CCC(=O)c1cc(C2CCCCC2)ccc1C1CCCCC1 | 94 µM | 94 µM | 47 µM | 47 µM | 94 µM | 47 µM | > 128 | – | – | – | –
4 | CC(C)c1ccc(C(=O)/C=C(\O)C(=O)O)c(C(C)C)c1 | – | – | 232 µM | 232 µM | 232 µM | 464 µM | > 128 | – | – | – | –
5 | O=C(O)/C(O)=C/C(=O)c1ccc(N2CCOCC2)cc1 | > 128 µg/mL | > 128 µg/mL | > 128 µg/mL | > 128 µg/mL | > 128 µg/mL | > 128 µg/mL | > 128 | > 128 µg/mL | > 128 µg/mL | – | –
6 | COc1cc(C)c(C(=O)/C=C(\O)C(=O)O)cc1C | > 128 µg/mL | > 128 µg/mL | > 128 µg/mL | > 128 µg/mL | > 128 µg/mL | > 128 µg/mL | > 128 | > 128 µg/mL | > 128 µg/mL | – | –
7 | Cc1cc(C)c(C)c(C(=O)/C=C(\O)C(=O)O)c1C | > 128 µg/mL | > 128 µg/mL | > 128 µg/mL | > 128 µg/mL | > 128 µg/mL | > 128 µg/mL | > 128 | 516 µM | > 128 µg/mL | – | –
8 | CCCCc1ccc(C(=O)/C=C(\O)C(=O)O)cc1 | 258 µM | 258 µM | 258 µM | 258 µM | 258 µM | 258 µM | > 128 | 129 µM | > 128 µg/mL | – | –
9 | CCc1cc(CC)c(C(=O)/C=C(\O)C(=O)O)c(CC)c1 | – | – | 116 µM | 232 µM | 232 µM | 232 µM | > 128 | – | – | – | 10
10 | O=C(O)/C(O)=C/C(=O)c1ccccc1 | – | – | > 2660 µM | – | – | – | > 128 | – | – | – | –
11 | COc1cccc(C(=O)/C=C(\O)C(=O)O)c1 | > 128 µg/mL | > 128 µg/mL | > 128 µg/mL | > 128 µg/mL | > 128 µg/mL | > 128 µg/mL | > 128 | > 128 µg/mL | > 128 µg/mL | – | –
12 | O=C(O)/C(O)=C/C(=O)c1cccc(Br)c1 | > 128 µg/mL | > 128 µg/mL | > 128 µg/mL | > 128 µg/mL | > 128 µg/mL | > 128 µg/mL | > 128 | > 128 µg/mL | > 128 µg/mL | – | –
13 | O=C(O)c1cn(C2CC2)c2cc(N3CCNCC3)c(F)cc2c1=O [CIPROFLOXACIN] | – | – | – | 0.76 µM | – | – | – | 1.5 µM | – | – | –
14 | O=C(O)CCC(=O)c1ccc(-c2ccccc2)cc1 [FENBUFEN] | > 128 µg/mL | > 128 µg/mL | > 128 µg/mL | > 128 µg/mL | > 128 µg/mL | > 128 µg/mL | > 128 | – | – | – | –
15 | C[C@H]1COc2c(N3CCN(C)CC3)c(F)cc3c(=O)c(C(=O)O)cn1c23 [LEVOFLOXACIN] | – | – | 5.53 µM | 0.69 µM | – | – | – | 1.4 µM | – | – | –
16 | COc1c(N2C[C@@H]3CCCN[C@@H]3C2)c(F)cc2c(=O)c(C(=O)O)cn(C3CC3)c12 [MOXIFLOXACIN] | – | – | 0.62 µM | 0.31 µM | – | – | – | – | – | – | –
17 | CCn1cc(C(=O)O)c(=O)c2cc(F)c(N3CCNCC3)cc21 [NORFLOXACIN] | – | – | 106 µM | > 128 µg/mL | 3.3 µM | > 128 µg/mL | – | 6.3 µM | – | – | –

Source: ChEMBL document CHEMBL4138171, “Design, synthesis and biological evaluation of novel aryldiketo acids with enhanced antibacterial activity against multidrug resistant bacterial strains” (Eur J Med Chem, 2018)
